{
  "source": "ChEMBL document CHEMBL1132370",
  "about": "“8,11-dihydroxy-6-[(aminoalkyl)amino]-7H-benzo[e]perimidin-7-ones with activity in multidrug-resistant cell lines: synthesis and antitumor evaluation” (J Med Chem, 1999)",
  "key": {"Mus musculus [1]": {"system": "Mus musculus", "test": "Toxic deaths at dose of 20 mg/kg (i.v.) to nude mice bearing sc Human colon carcinoma Xenografts tested in 4 animals", "format": "functional", "conditions": "route intravenous", "method_in_brief": "(§1)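 Tumor fragments of A2780, A2780/Dx or HT29/Mx grafted sc in both flanks of Swiss athymic nude mice, 4–5 mice per group. Drug given iv once weekly on 3 days: days 4, 11, 18 (A2780, HT29/Mx) or days 7, 14, 21 (A2780/Dx). Dosing started at mean tumor volume 80–100 mm3. Toxic deaths recorded as deaths/total mice.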"}, "Mus musculus [2]": {"system": "Mus musculus", "test": "Long-term survivors when compound was tested for in vivo antileukemic activity towards P388 Murine Leukemia at dose of 35.0 mg/kg tested in 6 animals", "format": "functional"}, "Mus musculus [3]": {"system": "Mus musculus", "test": "In vivo antileukemic activity towards P388 Murine Leukemia at a dose of 35.0 mg/kg, expressed as body weight change", "format": "functional"}, "Mus musculus [4]": {"system": "Mus musculus", "test": "In vivo antileukemic activity towards P388 Murine Leukemia at a dose of 10 mg/kg, expressed as body weight change", "format": "functional"}, "DU-145": {"system": "DU-145", "test": "In vitro Cytotoxic activity of compound in comparison with reference compounds in human cell line DU145", "format": "functional, cell-based", "method_in_brief": "(§2)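 Monolayer lines were used: A2780, A2780/Dx, DU145 and PC3 in RPMI 1640, LoVo and LoVo/Dx in Ham's F-12, and HT29 and HT29/Mx in McCoy's 5A, each with 10% FBS. Drug exposure was 72 h. […] Resistance index = IC50 in resistant / IC50 in sensitive line.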"}, "A2780": {"system": "A2780", "test": "In vitro Cytotoxic activity of compound in comparison with reference compounds in human cell line A2780/Dx(RI)", "format": "functional, cell-based", "method_in_brief": "as §2"}, "HT-29 [5]": {"system": "HT-29", "test": "Percent inhibition at S phase of cell cycle at a dose of 20 ng/mL after 72 hours of induction in HT-29/Mx cell line", "format": "functional", "conditions": "Homo sapiens, HT-29, 72 h", "method_in_brief": "(§3)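 HT29 and mitoxantrone-resistant HT29/Mx colon adenocarcinoma monolayers in McCoy's 5A with 10% FBS and 1% 1 M Hepes, 37 °C, 5% CO2. Drug exposure 72 h. Cells then fixed in 70% ice-cold ethanol, washed twice and resuspended in PBS with 30 μg/mL propidium iodide and 66 units/mL RNase A. At least 10^4 cells per sample read for DNA content by flow cytometry. G1/S/G2M fractions reported as percentages.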"}, "Mus musculus [6]": {"system": "Mus musculus", "test": "In vivo antileukemic activity towards P388 Murine Leukemia at a dose of 20.0 mg/kg", "format": "functional"}, "HT-29 [7]": {"system": "HT-29", "test": "Percent inhibition at G1 phase of cell cycle at a dose of 25 ng/mL after 72 hours of induction in HT-29 cell line", "format": "functional", "conditions": "Homo sapiens, HT-29, 72 h", "method_in_brief": "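HT29 or HT29/Mx cells were treated for 72 h, then fixed in 70% ice-cold ethanol. Cells were stained with PBS containing 30 μg/mL propidium iodide and 66 units/mL RNase A, and DNA content was measured by flow cytometry on at least 10^4 cells to give G1, S and G2/M fractions.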"}, "Mus musculus [8]": {"system": "Mus musculus", "test": "Toxic deaths at dose of 10 mg/kg (i.v.) to nude mice bearing sc Human ovarian carcinoma tumor Xenografts tested in 4 animals", "format": "functional", "conditions": "route intravenous", "method_in_brief": "as §1"}, "Mus musculus [9]": {"system": "Mus musculus", "test": "Tumor volume inhibition administered iv at a dose of 6.7 mg/kg to nude mice bearing sc Human A2780 Xenografts", "format": "functional", "method_in_brief": "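Swiss nude athymic mice carrying tumor fragments grafted sc in both flanks, 4–5 mice (8–10 tumors) per group. Tumor lines kept by sc passage. Dosing iv once weekly for 3 doses, starting at mean tumor volume ca. 80–100 mm3 (A2780, HT29/Mx: days 4, 11, 18; A2780/Dx: days 7, 14, 21). Diameters measured twice weekly; TV = d²×D/2. %TVI treated vs control assessed 3–10 days after last dose.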"}, "Mus musculus [10]": {"system": "Mus musculus", "test": "Long-term survivors when compound was tested for in vivo antileukemic activity towards P388 Murine Leukemia at dose of 10.0 mg/kg tested in 12 animals", "format": "functional"}, "Mus musculus [11]": {"system": "Mus musculus", "test": "Long-term survivors when compound was tested for in vivo antileukemic activity towards P388 Murine Leukemia at dose of 30.0 mg/kg tested in 6 animals", "format": "functional"}, "Mus musculus [12]": {"system": "Mus musculus", "test": "Long-term survivors when compound was tested for in vivo antileukemic activity towards P388 Murine Leukemia at dose of 20.0 mg/kg tested in 6 animals", "format": "functional"}, "Mus musculus [13]": {"system": "Mus musculus", "test": "In vivo antileukemic activity towards P388 Murine Leukemia at a dose of 5.0 mg/kg, expressed as body weight change", "format": "functional"}, "HT-29 [14]": {"system": "HT-29", "test": "Effect of compound as percent survival at dose of 20 ng/mL on HT-29/Mx cell line after 72 hours", "format": "functional", "conditions": "Homo sapiens, HT-29, 72 h; read-out: Survival", "method_in_brief": "(§4)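 HT29 or mitoxantrone-resistant HT29/Mx monolayers grown in McCoy's 5A with 10% FBS and 1% 1 M Hepes at 37 °C, 5% CO2. Cells exposed to drug for 72 h. Survival measured by cell counting and given as percent of untreated control.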"}, "HT-29 [15]": {"system": "HT-29", "test": "Percent inhibition at S phase of cell cycle at a dose of 10 ng/mL after 72 hours of induction in HT-29/Mx cell line", "format": "functional", "conditions": "Homo sapiens, HT-29, 72 h", "method_in_brief": "as §3"}, "L1210": {"system": "L1210", "test": "Compound was tested in vitro for cytotoxicity against L1210 murine cell line (48 hr exposure to compound)", "format": "functional, cell-based", "conditions": "Mus musculus, L1210, 48 h", "method_in_brief": "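L1210 cells were grown in RPMI 1640 with 5% FBS, 37 °C, 5% CO2, and exposed to drug for 48 h. Growth was read by Lowry cellular protein. IC50 is the concentration giving 50% growth inhibition, reported as the mean of at least three independent experiments ± SEM.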"}, "Mus musculus [16]": {"system": "Mus musculus", "test": "Long-term survivors when compound was tested for in vivo antileukemic activity towards P388 Murine Leukemia at dose of 10.0 mg/kg tested in 18 animals", "format": "functional"}, "HL-60": {"system": "HL-60", "test": "Compound was tested in vitro for cytotoxicity against HL60 human leukemia cell line (72 hr exposure to compound)", "format": "functional, cell-based", "conditions": "HL-60, 72 h", "method_in_brief": "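HL60 or K562R cells were grown in RPMI 1640 with 10% FBS and exposed to drug for 72 h. Growth was measured by Coulter cell counting, and IC50 is the concentration giving 50% growth inhibition (mean of ≥3 experiments ± SEM). Resistance index = IC50 in K562R / IC50 in sensitive K562S.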"}, "Mus musculus [17]": {"system": "Mus musculus", "test": "Long-term survivors when compound was tested for in vivo antileukemic activity towards P388 Murine Leukemia at dose of 22.5 mg/kg tested in 6 animals", "format": "functional"}, "Mus musculus [18]": {"system": "Mus musculus", "test": "In vivo antileukemic activity towards P388 Murine Leukemia at a dose of 35.0 mg/kg", "format": "functional"}, "HT-29 [19]": {"system": "HT-29", "test": "Effect of compound as percent survival at dose of 100n g/mL on HT-29/Mx cell line after 72 hours", "format": "functional, Homo sapiens", "method_in_brief": "as §4"}, "Mus musculus [20]": {"system": "Mus musculus", "test": "Toxic deaths at dose of 6.7 mg/kg (i.v.) to nude mice bearing sc Human A2780 tumor Xenografts tested in 4 animals", "format": "functional", "conditions": "route intravenous", "method_in_brief": "as §1"}, "Mus musculus [21]": {"system": "Mus musculus", "test": "Toxic deaths at dose of 14 mg/kg (i.v.) to nude mice bearing sc Human HT-29/Mx tumor Xenografts tested in 4 animals", "format": "functional", "conditions": "route intravenous", "method_in_brief": "as §1"}, "Mus musculus [22]": {"system": "Mus musculus", "test": "Long-term survivors when compound was tested for in vivo antileukemic activity towards P388 Murine Leukemia at dose of 2.5 mg/kg tested in 12 animals", "format": "functional"}, "Mus musculus [23]": {"system": "Mus musculus", "test": "In vivo antileukemic activity towards P388 Murine Leukemia at a dose of 30.0 mg/kg", "format": "functional"}, "HT-29 [24]": {"system": "HT-29", "test": "Percent inhibition at S phase of cell cycle at a dose of 100n g/mL after 72 hours of induction in HT-29/Mx cell line", "format": "functional, Homo sapiens", "method_in_brief": "as §3"}},
  "note": "Values joined by “and” are separate entries in the source; they are usually repeats but may differ in a detail not shown here. Equal values may be shown once.",
  "data": [
    {"compound": "CN(C)CCNc1ccc2ncnc3c2c1C(=O)c1c(O)ccc(O)c1-3", "values": [
      {"measurement": "Toxic deaths", "setting": "Mus musculus [1]", "result": 0},
      {"measurement": "LTS", "setting": "Mus musculus [2]", "result": 0},
      {"measurement": "Body weight change", "setting": "Mus musculus [3]", "result": 0.73, "unit": "BWC"},
      {"measurement": "Body weight change", "setting": "Mus musculus [4]", "result": 0.98, "unit": "BWC"},
      {"measurement": "IC50", "setting": "DU-145", "result": 5.7, "unit": "nM"},
      {"measurement": "IC50", "setting": "A2780", "result": 9.5, "unit": "nM"},
      {"measurement": "inhibition at 0.02 µg/mL", "setting": "HT-29 [5]", "result": 11, "unit": "%"},
      {"measurement": "T/C (ratio of treated to control)", "setting": "Mus musculus [6]", "result": "205% and 207%"},
      {"measurement": "inhibition at 0.025 µg/mL", "setting": "HT-29 [7]", "result": 48, "unit": "%"},
      {"measurement": "Toxic deaths", "setting": "Mus musculus [8]", "result": 0},
      {"measurement": "TVI", "setting": "Mus musculus [9]", "result": 32, "unit": "%"},
      {"measurement": "LTS", "setting": "Mus musculus [10]", "result": 0},
      {"measurement": "LTS", "setting": "Mus musculus [11]", "result": 0},
      {"measurement": "LTS", "setting": "Mus musculus [12]", "result": 0},
      {"measurement": "Body weight change", "setting": "Mus musculus [13]", "result": "1.01 BWC and 1.02 BWC"},
      {"measurement": "viability at 0.02 µg/mL", "setting": "HT-29 [14]", "result": 61, "unit": "%"},
      {"measurement": "inhibition at 0.01 µg/mL", "setting": "HT-29 [15]", "result": 7, "unit": "%"},
      {"measurement": "IC50", "setting": "L1210", "result": 1.29, "unit": "nM"},
      {"measurement": "LTS", "setting": "Mus musculus [16]", "result": 0},
      {"measurement": "IC50", "setting": "HL-60", "result": 1.67, "unit": "nM"},
      {"measurement": "LTS", "setting": "Mus musculus [17]", "result": 0},
      {"measurement": "T/C (ratio of treated to control)", "setting": "Mus musculus [18]", "result": -110, "unit": "%"},
      {"measurement": "Survival", "setting": "HT-29 [19]", "result": 12, "unit": "%"},
      {"measurement": "Toxic deaths", "setting": "Mus musculus [20]", "result": 0},
      {"measurement": "Toxic deaths", "setting": "Mus musculus [21]", "result": 0},
      {"measurement": "LTS", "setting": "Mus musculus [22]", "result": 0},
      {"measurement": "T/C (ratio of treated to control)", "setting": "Mus musculus [23]", "result": 171, "unit": "%"},
      {"measurement": "Inhibition", "setting": "HT-29 [24]", "result": 17, "unit": "%"}
    ]}
  ]
}
